Measurements: ChEMBL document CHEMBL1153324, “Potent inhibitors of Huntingtin protein aggregation in a cell-based assay” (Bioorg Med Chem Lett, 2009)

Columns and labels:
[1] = molecular target: T1, Huntingtin (Homo sapiens, UniProt P42858); experiment: Inhibition of Huntingtin protein aggregation by cell based assay
Procedure, shortened: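 Stable transfectants express mutant huntingtin fused to mCFP from a tet-regulatable gene. Cells are seeded in 96-well format and treated with compound for 72 h. Controls are 2 μg/mL doxycycline and 0.1% DMSO (no dox). Aggregation is scored as the presence and magnitude of fluorescent intracellular inclusions (% cells with aggregates, aggregates per cell), and an IC50 is derived.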

[2] = molecular target: T1, Huntingtin; experiment: Inhibition of Huntingtin protein aggregation by yeast based assay

T1 sequence (P42858 whole entry, the tested form may be a part): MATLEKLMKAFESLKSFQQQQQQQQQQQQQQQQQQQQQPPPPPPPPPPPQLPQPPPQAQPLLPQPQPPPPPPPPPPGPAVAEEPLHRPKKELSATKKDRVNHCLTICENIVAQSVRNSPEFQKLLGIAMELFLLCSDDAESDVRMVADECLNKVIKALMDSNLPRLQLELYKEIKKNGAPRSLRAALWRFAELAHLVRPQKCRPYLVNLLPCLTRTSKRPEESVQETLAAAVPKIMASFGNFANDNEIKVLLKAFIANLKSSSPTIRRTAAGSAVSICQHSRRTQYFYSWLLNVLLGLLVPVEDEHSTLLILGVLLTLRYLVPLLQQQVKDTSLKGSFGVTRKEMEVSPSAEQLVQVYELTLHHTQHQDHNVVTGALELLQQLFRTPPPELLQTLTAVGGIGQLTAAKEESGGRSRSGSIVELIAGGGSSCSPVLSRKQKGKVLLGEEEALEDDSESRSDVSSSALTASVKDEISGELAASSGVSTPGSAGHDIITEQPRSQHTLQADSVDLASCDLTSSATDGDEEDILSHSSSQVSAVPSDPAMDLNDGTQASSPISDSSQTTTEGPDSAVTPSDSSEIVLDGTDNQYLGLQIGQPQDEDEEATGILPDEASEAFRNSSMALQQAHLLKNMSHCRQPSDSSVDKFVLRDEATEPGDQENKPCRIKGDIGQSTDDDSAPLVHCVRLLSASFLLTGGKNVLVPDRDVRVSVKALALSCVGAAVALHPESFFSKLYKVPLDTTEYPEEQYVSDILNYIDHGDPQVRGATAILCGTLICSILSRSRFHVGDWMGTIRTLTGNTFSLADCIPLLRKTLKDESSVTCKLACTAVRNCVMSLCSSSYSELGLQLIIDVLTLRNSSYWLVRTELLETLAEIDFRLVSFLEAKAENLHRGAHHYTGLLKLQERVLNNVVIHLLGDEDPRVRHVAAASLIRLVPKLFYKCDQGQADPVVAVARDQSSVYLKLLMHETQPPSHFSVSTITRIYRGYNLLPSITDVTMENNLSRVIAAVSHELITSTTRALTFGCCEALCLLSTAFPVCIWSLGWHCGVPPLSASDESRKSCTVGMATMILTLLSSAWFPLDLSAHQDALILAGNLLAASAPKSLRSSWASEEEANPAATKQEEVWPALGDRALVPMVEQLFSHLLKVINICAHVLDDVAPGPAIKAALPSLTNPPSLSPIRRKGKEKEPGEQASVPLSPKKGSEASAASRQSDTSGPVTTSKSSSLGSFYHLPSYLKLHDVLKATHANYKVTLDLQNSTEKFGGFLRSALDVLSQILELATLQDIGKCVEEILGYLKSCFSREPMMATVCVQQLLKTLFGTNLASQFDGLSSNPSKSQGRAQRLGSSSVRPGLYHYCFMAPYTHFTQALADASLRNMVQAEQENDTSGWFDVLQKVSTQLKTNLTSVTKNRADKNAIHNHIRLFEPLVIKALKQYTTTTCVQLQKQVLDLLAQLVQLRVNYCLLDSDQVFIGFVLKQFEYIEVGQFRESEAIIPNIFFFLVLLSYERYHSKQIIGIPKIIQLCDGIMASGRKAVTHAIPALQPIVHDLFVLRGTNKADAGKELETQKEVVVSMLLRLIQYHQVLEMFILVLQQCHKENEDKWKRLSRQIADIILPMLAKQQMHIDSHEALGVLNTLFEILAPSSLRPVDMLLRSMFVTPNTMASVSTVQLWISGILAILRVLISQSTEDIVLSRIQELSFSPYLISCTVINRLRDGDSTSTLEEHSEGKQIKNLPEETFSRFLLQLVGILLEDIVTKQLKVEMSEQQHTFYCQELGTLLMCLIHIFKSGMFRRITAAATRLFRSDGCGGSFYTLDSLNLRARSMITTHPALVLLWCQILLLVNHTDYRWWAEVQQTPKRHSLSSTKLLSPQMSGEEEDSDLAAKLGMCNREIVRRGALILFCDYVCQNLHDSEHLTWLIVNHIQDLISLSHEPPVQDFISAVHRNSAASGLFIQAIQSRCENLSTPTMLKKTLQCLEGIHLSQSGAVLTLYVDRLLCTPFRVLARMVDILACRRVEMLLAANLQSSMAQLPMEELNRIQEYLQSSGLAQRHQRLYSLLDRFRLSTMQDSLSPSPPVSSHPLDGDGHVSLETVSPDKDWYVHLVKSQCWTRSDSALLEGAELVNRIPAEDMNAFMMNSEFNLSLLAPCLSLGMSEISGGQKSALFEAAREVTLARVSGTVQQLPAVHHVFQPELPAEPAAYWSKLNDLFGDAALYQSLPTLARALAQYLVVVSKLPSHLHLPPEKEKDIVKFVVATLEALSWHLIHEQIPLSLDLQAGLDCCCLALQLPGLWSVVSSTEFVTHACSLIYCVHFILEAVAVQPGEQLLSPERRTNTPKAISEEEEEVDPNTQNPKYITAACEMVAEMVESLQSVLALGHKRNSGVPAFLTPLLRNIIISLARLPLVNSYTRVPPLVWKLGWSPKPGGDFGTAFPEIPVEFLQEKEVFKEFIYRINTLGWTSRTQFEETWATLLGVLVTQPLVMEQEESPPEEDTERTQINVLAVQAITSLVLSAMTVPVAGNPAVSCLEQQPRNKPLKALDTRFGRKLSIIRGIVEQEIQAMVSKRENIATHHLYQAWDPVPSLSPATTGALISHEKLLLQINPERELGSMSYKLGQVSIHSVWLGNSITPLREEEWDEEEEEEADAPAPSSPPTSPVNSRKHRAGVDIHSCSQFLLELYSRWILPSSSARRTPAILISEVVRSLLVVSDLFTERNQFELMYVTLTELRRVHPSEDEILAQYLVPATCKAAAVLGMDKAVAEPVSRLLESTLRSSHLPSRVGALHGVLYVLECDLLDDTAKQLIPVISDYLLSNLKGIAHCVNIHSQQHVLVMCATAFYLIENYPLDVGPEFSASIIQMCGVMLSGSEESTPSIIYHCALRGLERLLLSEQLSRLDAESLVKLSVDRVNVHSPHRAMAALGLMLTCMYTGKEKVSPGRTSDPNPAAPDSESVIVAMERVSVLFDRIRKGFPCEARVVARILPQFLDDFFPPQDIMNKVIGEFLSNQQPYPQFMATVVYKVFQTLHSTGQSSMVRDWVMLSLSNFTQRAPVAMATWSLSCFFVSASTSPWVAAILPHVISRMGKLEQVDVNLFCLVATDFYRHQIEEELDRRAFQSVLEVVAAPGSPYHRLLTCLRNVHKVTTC

| Structure (SMILES) | IC50 ([1]; read-out: IC50) | IC50 [1] | EC50 [2] |
| --- | --- | --- | --- |
| Fc1ccc2ncnc(N3CCN(Cc4ccc5c(c4)OCO5)CC3)c2c1 | > 10 µM | – | – |
| CCN1CCN(c2ncnc3ccc(F)cc23)CC1 | 5.26 µM | – | – |
| CCN1CCN(c2ncnc3ccc(Cl)cc23)CC1 | 3.63 µM | – | – |
| CCCNc1ncnc2ccc(Br)cc12 | 8.13 µM | – | 50 µM |
| CCN1CCN(c2ncnc3ccccc23)CC1 | > 10 µM | – | – |
| CN1CCN(c2ncnc3ccc(F)cc23)CC1 | > 10 µM | – | – |
| CN1CCN(c2ncnc3ccc(Cl)cc23)CC1 | > 10 µM | – | – |
| Brc1ccc2ncnc(N3CCN(Cc4ccc5c(c4)OCO5)CC3)c2c1 | – | Not Active | – |
| Clc1ccc2ncnc(N3CCN(Cc4ccc5c(c4)OCO5)CC3)c2c1 | 1.07 µM | – | – |
| c1ccc2c(N3CCN(Cc4ccc5c(c4)OCO5)CC3)ncnc2c1 | > 10 µM | – | – |
| C=CCNc1ncnc2ccc(Br)cc12 | 5.36 µM | – | 50 µM |
| CCN1CCN(c2ncnc3ccc(Br)cc23)CC1 | 2.21 µM | – | – |
| CN1CCN(c2ncnc3ccc(Br)cc23)CC1 | 1.31 µM | – | – |
| CN1CCN(c2ncnc3ccccc23)CC1 | > 10 µM | – | – |
| Brc1ccc2ncnc(N3CCNCC3)c2c1 | 2.74 µM | – | – |

The remaining lines, values ahead:

| IC50 ([1]; read-out: IC50) | IC50 [1] | EC50 [2] | Structure (SMILES) |
| --- | --- | --- | --- |
| 3.44 µM | – | – | Clc1ccc(CCNc2ncnc3ccc(Cl)cc23)cc1 |
| 10.5 µM | – | – | Clc1ccc(CCNc2ncnc3ccccc23)cc1 |
| – | Not Active | – | Clc1ccc(CCNc2ncnc3ccc(Br)cc23)cc1 |
| – | Not Active | – | Fc1ccc2ncnc(NCCc3ccc(Cl)cc3)c2c1 |
| 0.71 µM | – | – | Oc1ccc(CCNc2ncnc3ccc(Cl)cc23)cc1 |
| – | Not Active | – | Clc1ccc2ncnc(NCCc3ccc(Oc4ccccc4)cc3)c2c1 |
| – | Not Active | – | Clc1ccc2ncnc(NCCc3ccc(OC4CCCC4)cc3)c2c1 |
| 6.38 µM | – | – | Oc1ccc(CCNc2ncnc3ccc(F)cc23)cc1 |
| > 15.8 µM | – | – | Oc1ccc(CCNc2ncnc3ccccc23)cc1 |
| – | Not Active | – | Clc1ccc2ncnc(NCCc3ccc(OCc4ccccc4)cc3)c2c1 |
| 4.48 µM | – | – | CCOC(=O)COc1ccc(CCNc2ncnc3ccc(Cl)cc23)cc1 |
| 6.13 µM | – | 50 µM | Brc1ccc2ncnc(NCc3ccccc3)c2c1 |
| 1.11 µM | – | – | Oc1ccc(CCNc2ncnc3ccc(Br)cc23)cc1 |
| – | Not Active | – | Nc1ccc2ncnc(NCCc3ccc(Oc4ccccc4)cc3)c2c1 |
